Results: ChEMBL document CHEMBL4689842, “EUbOPEN Chemogenomics Library wave 1” (2021)

System: HEK-293T
Assay: Multiplex assay against HEK293T;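 as to Population Tubulin-Different-Phenotype (%): share of the cells with healthy nuclei that show this phenotype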
Format: toxicity, cell-based
Conditions: human
Method in brief: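 Live cells were stained at seeding with Hoechst33342, BioTracker Green Microtubule Cytoskeleton Dye, MitoTracker Red and Annexin V Alexa Fluor 680. Following compound addition, they were imaged on a CQ1 microscope at 37°C and 5% CO2 and gated by CellPathfinder machine learning into Hoechst high-intensity objects or normal cells, with normal cells split into healthy, pyknosed or fragmented nuclei and pyknosed cells into mitotic or apoptotic. Tubulin, mitochondrial-mass and membrane-permeability phenotypes are per cents of healthy-nucleus cells.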

[1] = 12 h, 1 µM, compound concentration 1 uM, replicate 1
[2] = 12 h, 1 µM, compound concentration 1 uM, replicate 2
[3] = 12 h, 10 µM, compound concentration 10 uM, replicate 1
[4] = 12 h, 10 µM, compound concentration 10 uM, replicate 2
[5] = 24 h, 1 µM, compound concentration 1 uM, replicate 1
[6] = 24 h, 1 µM, compound concentration 1 uM, replicate 2
[7] = 24 h, 10 µM, compound concentration 10 uM, replicate 1
[8] = 24 h, 10 µM, compound concentration 10 uM, replicate 2
[9] = 48 h, 1 µM, compound concentration 1 uM, replicate 1
[10] = 48 h, 1 µM, compound concentration 1 uM, replicate 2
[11] = 48 h, 10 µM, compound concentration 10 uM, replicate 1
[12] = 48 h, 10 µM, compound concentration 10 uM, replicate 2

SMILES: CCc1nn(CCCN2CCN(c3cccc(Cl)c3)CC2)c(=O)n1CCOc1ccccc1.Cl [NEFAZODONE HYDROCHLORIDE]
- Population Apoptotic (%) [1]: 47%
- Population Fragmented Nuclei (%) [1]: 7%
- Population Healthy Nuclei (%) [1]: 45%
- Population Hoechst High Intensity Objects (%) [1]: 10%
- Population Membrane Permeable-Phenotype (%) [1]: 7%
- Population Mitochondria Different-Phenotype (%) [1]: 88%
- Population Mitotic Cells (%) [1]: 52%
- Population Normal (%) [1]: 89%
- Population Pyknosed Nuclei (%) [1]: 46%
- Population Tubulin-Different-Phenotype (%) [1]: 72%
- Population Apoptotic (%) [2]: 9%
- Population Fragmented Nuclei (%) [2]: 5%
- Population Healthy Nuclei (%) [2]: 34%
- Population Hoechst High Intensity Objects (%) [2]: 3%
- Population Membrane Permeable-Phenotype (%) [2]: 9%
- Population Mitochondria Different-Phenotype (%) [2]: 54%
- Population Mitotic Cells (%) [2]: 90%
- Population Normal (%) [2]: 96%
- Population Pyknosed Nuclei (%) [2]: 59%
- Population Tubulin-Different-Phenotype (%) [2]: 49%
- Population Apoptotic (%) [3]: 90%
- Population Fragmented Nuclei (%) [3]: 29%
- Population Hoechst High Intensity Objects (%) [3]: 21%
- Population Mitochondria Different-Phenotype (%) [3]: 81%
- Population Mitotic Cells (%) [3]: 9%
- Population Normal (%) [3]: 78%
- Population Pyknosed Nuclei (%) [3]: 53%
- Population Tubulin-Different-Phenotype (%) [3]: 81%
- Population Apoptotic (%) [4]: 83%
- Population Fragmented Nuclei (%) [4]: 3%
- Population Healthy Nuclei (%) [4]: 17%
- Population Hoechst High Intensity Objects (%) [4]: 13%
- Population Membrane Permeable-Phenotype (%) [4]: 0%
- Population Mitochondria Different-Phenotype (%) [4]: 100%
- Population Mitotic Cells (%) [4]: 16%
- Population Normal (%) [4]: 86%
- Population Pyknosed Nuclei (%) [4]: 78%
- Population Tubulin-Different-Phenotype (%) [4]: 100%
- Population Apoptotic (%) [5]: 50%
- Population Fragmented Nuclei (%) [5]: 8%
- Population Healthy Nuclei (%) [5]: 57%
- Population Hoechst High Intensity Objects (%) [5]: 6%
- Population Membrane Permeable-Phenotype (%) [5]: 3%
- Population Mitochondria Different-Phenotype (%) [5]: 89%
- Population Mitotic Cells (%) [5]: 50%
- Population Normal (%) [5]: 93%
- Population Pyknosed Nuclei (%) [5]: 34%
- Population Tubulin-Different-Phenotype (%) [5]: 67%
- Population Apoptotic (%) [6]: 23%
- Population Fragmented Nuclei (%) [6]: 4%
- Population Healthy Nuclei (%) [6]: 47%
- Population Hoechst High Intensity Objects (%) [6]: 4%
- Population Membrane Permeable-Phenotype (%) [6]: 8%
- Population Mitochondria Different-Phenotype (%) [6]: 52%
- Population Mitotic Cells (%) [6]: 76%
- Population Normal (%) [6]: 95%
- Population Pyknosed Nuclei (%) [6]: 47%
- Population Tubulin-Different-Phenotype (%) [6]: 64%
- Population Apoptotic (%) [7]: 90%
- Population Fragmented Nuclei (%) [7]: 25%
- Population Healthy Nuclei (%) [7]: 21%
- Population Hoechst High Intensity Objects (%) [7]: 24%
- Population Mitotic Cells (%) [7]: 9%
- Population Normal (%) [7]: 75%
- Population Pyknosed Nuclei (%) [7]: 52%
- Population Apoptotic (%) [8]: 97%
- Population Fragmented Nuclei (%) [8]: 6%
- Population Healthy Nuclei (%) [8]: 19%
- Population Hoechst High Intensity Objects (%) [8]: 10%
- Population Membrane Permeable-Phenotype (%) [8]: 0%
- Population Mitochondria Different-Phenotype (%) [8]: 100%
- Population Mitotic Cells (%) [8]: 2%
- Population Normal (%) [8]: 89%
- Population Pyknosed Nuclei (%) [8]: 73%
- Population Tubulin-Different-Phenotype (%) [8]: 100%
- Population Apoptotic (%) [9]: 31%
- Population Fragmented Nuclei (%) [9]: 7%
- Population Healthy Nuclei (%) [9]: 77%
- Population Hoechst High Intensity Objects (%) [9]: 5%
- Population Membrane Permeable-Phenotype (%) [9]: 2%
- Population Mitochondria Different-Phenotype (%) [9]: 49%
- Population Mitotic Cells (%) [9]: 68%
- Population Normal (%) [9]: 94%
- Population Pyknosed Nuclei (%) [9]: 14%
- Population Tubulin-Different-Phenotype (%) [9]: 44%
- Population Apoptotic (%) [10]: 17%
- Population Fragmented Nuclei (%) [10]: 4%
- Population Healthy Nuclei (%) [10]: 72%
- Population Hoechst High Intensity Objects (%) [10]: 1%
- Population Membrane Permeable-Phenotype (%) [10]: 6%
- Population Mitochondria Different-Phenotype (%) [10]: 27%
- Population Mitotic Cells (%) [10]: 82%
- Population Normal (%) [10]: 98%
- Population Pyknosed Nuclei (%) [10]: 22%
- Population Tubulin-Different-Phenotype (%) [10]: 49%
- Population Apoptotic (%) [11]: 90%
- Population Fragmented Nuclei (%) [11]: 21%
- Population Healthy Nuclei (%) [11]: 33%
- Population Hoechst High Intensity Objects (%) [11]: 15%
- Population Membrane Permeable-Phenotype (%) [11]: 1%
- Population Mitochondria Different-Phenotype (%) [11]: 98%
- Population Mitotic Cells (%) [11]: 9%
- Population Normal (%) [11]: 84%
- Population Pyknosed Nuclei (%) [11]: 44%
- Population Tubulin-Different-Phenotype (%) [11]: 94%
- Population Apoptotic (%) [12]: 95%
- Population Fragmented Nuclei (%) [12]: 6%
- Population Healthy Nuclei (%) [12]: 27%
- Population Hoechst High Intensity Objects (%) [12]: 12%
- Population Membrane Permeable-Phenotype (%) [12]: 0%
- Population Mitochondria Different-Phenotype (%) [12]: 100%
- Population Mitotic Cells (%) [12]: 4%
- Population Normal (%) [12]: 87%
- Population Pyknosed Nuclei (%) [12]: 65%
- Population Tubulin-Different-Phenotype (%) [12]: 100%

SMILES: COC(=O)C1=C(C)NC(C)=C(C(=O)OCCCN2CCC(c3ccccc3)(c3ccccc3)CC2)[C@H]1c1cccc([N+](=O)[O-])c1 [NIGULDIPINE]
- Population Apoptotic (%) [1]: 86%
- Population Fragmented Nuclei (%) [1]: 7%
- Population Healthy Nuclei (%) [1]: 34%
- Population Hoechst High Intensity Objects (%) [1]: 9%
- Population Membrane Permeable-Phenotype (%) [1]: 2%
- Population Mitochondria Different-Phenotype (%) [1]: 98%
- Population Mitotic Cells (%) [1]: 13%
- Population Normal (%) [1]: 90%
- Population Pyknosed Nuclei (%) [1]: 58%
- Population Tubulin-Different-Phenotype (%) [1]: 97%
- Total Cell Count [1]: 272
- Population Apoptotic (%) [2]: 91%
- Population Fragmented Nuclei (%) [2]: 5%
- Population Healthy Nuclei (%) [2]: 32%
- Population Hoechst High Intensity Objects (%) [2]: 5%
- Population Membrane Permeable-Phenotype (%) [2]: 1%
- Population Mitochondria Different-Phenotype (%) [2]: 100%
- Population Mitotic Cells (%) [2]: 8%
- Population Normal (%) [2]: 94%
- Population Pyknosed Nuclei (%) [2]: 62%
- Population Tubulin-Different-Phenotype (%) [2]: 98%
- Total Cell Count [2]: 177
- Population Apoptotic (%) [3]: 81%
- Population Fragmented Nuclei (%) [3]: 18%
- Population Healthy Nuclei (%) [3]: 2%
- Population Hoechst High Intensity Objects (%) [3]: 15%
- Population Membrane Permeable-Phenotype (%) [3]: 0%
- Population Mitochondria Different-Phenotype (%) [3]: 66%
- Population Mitotic Cells (%) [3]: 18%
- Population Normal (%) [3]: 84%
- Population Pyknosed Nuclei (%) [3]: 79%
- Population Tubulin-Different-Phenotype (%) [3]: 66%
- Total Cell Count [3]: 266
- Population Apoptotic (%) [4]: 63%
- Population Fragmented Nuclei (%) [4]: 6%
- Population Healthy Nuclei (%) [4]: 1%
- Population Hoechst High Intensity Objects (%) [4]: 7%
- Population Membrane Permeable-Phenotype (%) [4]: 66%
- Population Mitochondria Different-Phenotype (%) [4]: 0%
- Population Mitotic Cells (%) [4]: 36%
- Population Normal (%) [4]: 92%
- Population Pyknosed Nuclei (%) [4]: 91%
- Population Tubulin-Different-Phenotype (%) [4]: 33%
- Total Cell Count [4]: 202
- Population Apoptotic (%) [5]: 86%
- Population Fragmented Nuclei (%) [5]: 7%
- Population Healthy Nuclei (%) [5]: 41%
- Population Hoechst High Intensity Objects (%) [5]: 11%
- Population Membrane Permeable-Phenotype (%) [5]: 0%
- Population Mitochondria Different-Phenotype (%) [5]: 99%
- Population Mitotic Cells (%) [5]: 13%
- Population Normal (%) [5]: 88%
- Population Pyknosed Nuclei (%) [5]: 50%
- Population Tubulin-Different-Phenotype (%) [5]: 97%
- Total Cell Count [5]: 293
- Population Apoptotic (%) [6]: 95%
- Population Fragmented Nuclei (%) [6]: 6%
- Population Healthy Nuclei (%) [6]: 44%
- Population Hoechst High Intensity Objects (%) [6]: 3%
- Population Membrane Permeable-Phenotype (%) [6]: 1%
- Population Mitochondria Different-Phenotype (%) [6]: 100%
- Population Mitotic Cells (%) [6]: 4%
- Population Normal (%) [6]: 96%
- Population Pyknosed Nuclei (%) [6]: 49%
- Population Tubulin-Different-Phenotype (%) [6]: 98%
- Total Cell Count [6]: 181
- Population Apoptotic (%) [7]: 88%
- Population Fragmented Nuclei (%) [7]: 20%
- Population Healthy Nuclei (%) [7]: 3%
- Population Hoechst High Intensity Objects (%) [7]: 12%
- Population Membrane Permeable-Phenotype (%) [7]: 11%
- Population Mitochondria Different-Phenotype (%) [7]: 66%
- Population Mitotic Cells (%) [7]: 11%
- Population Normal (%) [7]: 87%
- Population Pyknosed Nuclei (%) [7]: 75%
- Population Tubulin-Different-Phenotype (%) [7]: 77%
- Total Cell Count [7]: 263
- Population Apoptotic (%) [8]: 79%
- Population Fragmented Nuclei (%) [8]: 4%
- Population Healthy Nuclei (%) [8]: 1%
- Population Hoechst High Intensity Objects (%) [8]: 6%
- Population Membrane Permeable-Phenotype (%) [8]: 50%
- Population Mitochondria Different-Phenotype (%) [8]: 0%
- Population Mitotic Cells (%) [8]: 20%
- Population Normal (%) [8]: 93%
- Population Pyknosed Nuclei (%) [8]: 94%
- Population Tubulin-Different-Phenotype (%) [8]: 0%
- Total Cell Count [8]: 202
- Population Apoptotic (%) [9]: 85%
- Population Fragmented Nuclei (%) [9]: 9%
- Population Healthy Nuclei (%) [9]: 56%
- Population Hoechst High Intensity Objects (%) [9]: 9%
- Population Membrane Permeable-Phenotype (%) [9]: 0%
- Population Mitochondria Different-Phenotype (%) [9]: 99%
- Population Mitotic Cells (%) [9]: 14%
- Population Normal (%) [9]: 91%
- Population Pyknosed Nuclei (%) [9]: 34%
- Population Tubulin-Different-Phenotype (%) [9]: 96%
- Total Cell Count [9]: 300
- Population Apoptotic (%) [10]: 97%
- Population Fragmented Nuclei (%) [10]: 6%
- Population Healthy Nuclei (%) [10]: 55%
- Population Hoechst High Intensity Objects (%) [10]: 8%
- Population Mitochondria Different-Phenotype (%) [10]: 98%
- Population Mitotic Cells (%) [10]: 2%
- Population Pyknosed Nuclei (%) [10]: 37%
- Population Tubulin-Different-Phenotype (%) [10]: 99%
- Total Cell Count [10]: 203
- Population Fragmented Nuclei (%) [11]: 24%
- Population Healthy Nuclei (%) [11]: 3%
- Population Hoechst High Intensity Objects (%) [11]: 14%
- Population Membrane Permeable-Phenotype (%) [11]: 22%
- Population Mitochondria Different-Phenotype (%) [11]: 66%
- Population Normal (%) [11]: 85%
- Population Pyknosed Nuclei (%) [11]: 72%
- Population Tubulin-Different-Phenotype (%) [11]: 55%
- Total Cell Count [11]: 283
- Population Apoptotic (%) [12]: 93%
- Population Fragmented Nuclei (%) [12]: 11%
- Population Healthy Nuclei (%) [12]: 6%
- Population Hoechst High Intensity Objects (%) [12]: 5%
- Population Membrane Permeable-Phenotype (%) [12]: 41%
- Population Mitochondria Different-Phenotype (%) [12]: 75%
- Population Mitotic Cells (%) [12]: 6%
- Population Normal (%) [12]: 94%
- Population Pyknosed Nuclei (%) [12]: 82%
- Population Tubulin-Different-Phenotype (%) [12]: 66%
- Total Cell Count [12]: 201
